In ChEMBL document CHEMBL1155564, “New antimicrobial flavanones from Physena madagascariensis” (2000):

Tests used:
Format in all cases: functional
Settings in all cases: read-out: MEC
[1] = test system: Escherichia coli; assay: Antimicrobial activity against Escherichia coli after 16 hrs by microtiter plate assay
Procedure, shortened: (§1)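 Broth microdilution in YPAD medium (1% yeast extract, 2% peptone, 2% dextrose, 40 μg/mL adenine). Wells were scored visually after 16 h. Clear wells were plated on YPAD agar for 16 h at room temperature; regrowth meant bacteriostatic, none meant bactericidal.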

[2] = test system: Shigella sonnei; assay: Antimicrobial activity against Shigella sonnei after 16 hrs by microtiter plate assay by microtiter plate assay; procedure, shortened: as §1
[3] = test system: Staphylococcus epidermidis; assay: Antimicrobial activity against Staphylococcus epidermidis after 16 hrs by microtiter plate assay; procedure, shortened: as §1
[4] = test system: Listeria monocytogenes; assay: Antimicrobial activity against Listeria monocytogenes after 16 hrs by microtiter plate assay; procedure, shortened: as §1
[5] = test system: Staphylococcus aureus; assay: Antimicrobial activity against Staphylococcus aureus after 16 hrs by microtiter plate assay; procedure, shortened: as §1
[6] = test system: Enterococcus; assay: Antimicrobial activity against Enterococcus after 16 hrs by microtiter plate assay; procedure, shortened: as §1
[7] = test system: Salmonella enterica; assay: Antimicrobial activity against Salmonella enterica after 16 hrs by microtiter plate assay; procedure, shortened: as §1
[8] = test system: Klebsiella aerogenes; assay: Antimicrobial activity against Enterobacter aerogenes after 16 hrs by microtiter plate assay; procedure, shortened: as §1

SMILES | minimal effective concentration [1] | minimal effective concentration [2] | minimal effective concentration [3] | minimal effective concentration [4] | minimal effective concentration [5] | minimal effective concentration [6] | minimal effective concentration [7] | minimal effective concentration [8]
C=C(C)CC[C@H](Cc1c(O)cc(O)c2c1O[C@H](c1ccc(O)cc1O)CC2=O)C(=C)C [REMANGIFLAVANONE B] | 125 µg/mL | 125 µg/mL | 1.8 µg/mL | 1.8 µg/mL | 1.8 µg/mL | 7.5 µg/mL | 125 µg/mL | 125 µg/mL
C=C(C)CC[C@H](Cc1c(O)cc(O)c2c1O[C@H](c1ccc(O)cc1)CC2=O)C(=C)C [REMANGIFLAVANONE A] | 125 µg/mL | 125 µg/mL | 1.8 µg/mL | 125 µg/mL | 3.75 µg/mL | 7.5 µg/mL | 125 µg/mL | 125 µg/mL
